Measurements as given in ChEMBL document CHEMBL1158523, “Piperidine-based heterocyclic oxalyl amides as potent p38 alpha MAP kinase inhibitors” (Bioorg Med Chem Lett, 2010).

What was measured:
Blood [1] = assay: Inhibition of LPS-induced TNFalpha production in human diluted whole blood after 2 hrs by ELISA; format: functional, tissue-based
[2] = molecular target: Mitogen-activated protein kinase 14 (Homo sapiens, UniProt Q16539); assay: Inhibition of human p38alpha after 60 mins
In short: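 Radiometric kinase assay measuring incorporation of γ-32P-ATP into biotinylated peptide substrate by human p38α (5 nM). 60 min at 30 °C, phosphoric acid stop, streptavidin capture, scintillation counting; background-subtracted IC50 versus no-inhibitor controls.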

Blood [3] = assay: Inhibition of LPS-induced TNFalpha production in human diluted whole blood at 1 uM after 2 hrs by ELISA; format: functional
Blood [4] = assay: Inhibition of LPS-induced TNFalpha production in human diluted whole blood at 0.3 uM after 2 hrs by ELISA; format: functional

Sequence of Mitogen-activated protein kinase 14 (Q16539 whole entry): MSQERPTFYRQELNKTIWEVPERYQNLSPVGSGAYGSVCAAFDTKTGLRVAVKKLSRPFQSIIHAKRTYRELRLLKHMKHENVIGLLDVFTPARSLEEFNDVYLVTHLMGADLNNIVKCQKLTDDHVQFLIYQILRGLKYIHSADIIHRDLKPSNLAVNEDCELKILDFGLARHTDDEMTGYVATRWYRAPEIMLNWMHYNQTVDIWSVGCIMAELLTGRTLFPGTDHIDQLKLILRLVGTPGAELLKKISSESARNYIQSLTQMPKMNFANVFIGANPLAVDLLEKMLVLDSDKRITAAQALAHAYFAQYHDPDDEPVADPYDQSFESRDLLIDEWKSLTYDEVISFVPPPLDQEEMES

IC50 (Blood [1]) [nM] | IC50 [2] [nM] | SMILES | inhibition at 1 µM (Blood [3]) [%] | inhibition at 0.3 µM (Blood [4]) [%]
 | 600 | COc1cc2occ(C(=O)C(=O)N(C)C)c2cc1C(=O)N1CCC(Cc2ccc(F)cc2)CC1 | 10 | 
100 | 18 | CN(C)C(=O)C(=O)c1c[nH]c2cc(Cl)c(C(=O)N3CCC(Cc4ccc(F)cc4)CC3)cc12 |  | 
 | > 10000 | CN(C)C(=O)C(=O)c1ccc2c(c1)C=C(C(=O)N1CCC(Cc3ccc(F)cc3)CC1)C(C(F)(F)F)O2 (centres undefined) |  | 
 | 945 | COc1ccc(C(=O)C(=O)N(C)C)cc1C(=O)N1CCC(Cc2ccc(F)cc2)CC1 | 17 | 

Continued, molecule first:

SMILES | IC50 (Blood [1]) [nM] | IC50 [2] [nM] | inhibition at 1 µM (Blood [3]) [%] | inhibition at 0.3 µM (Blood [4]) [%]
COc1nc2[nH]cc(C(=O)C(=O)N(C)C)c2cc1C(=O)N1CCC(Cc2ccc(F)cc2)CC1 | 48 | 60 |  | 
Cc1[nH]c2ccc(C(=O)C(=O)N(C)C)cc2c1C(=O)N1CCC(Cc2ccc(F)cc2)CC1 |  | 90 |  | 
COc1cc2[nH]cc(C(=O)C(=O)N(C)C)c2cc1C(=O)N1CCC(Cc2ccc(F)cc2)CC1 | 30 | 10 |  | 
CN(C)C(=O)C(=O)c1nn(C)c2cc(Cl)c(C(=O)N3CCC(Cc4ccc(F)cc4)CC3)cc12 |  | 100 |  | 26
